Converted amounts (≈) assume the structure as drawn.
Tests used:
[1] = system: Haemophilus influenzae; experiment: Antimicrobial activity against Haemophilus influenzae by broth microdilution/CLSI method; assay type: functional; settings: Haemophilus influenzae; read-out: MIC
[2] = target: DNA gyrase subunit B (Staphylococcus aureus, UniProt P0A0K8); experiment: Inhibition of ATPase activity of Staphylococcus aureus GyrB
Summary of the method: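 IC50 was determined against S. aureus GyrB in the routine screening assay. The enzyme concentration limits resolution below 10 nM.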

[3] = system: Streptococcus pneumoniae; experiment: Antibacterial activity against Streptococcus pneumoniae by broth microdilution/CLSI method; assay type: functional; settings: Streptococcus pneumoniae; read-out: MIC
[4] = system: Streptococcus pyogenes; experiment: Antimicrobial activity against Streptococcus pyogenes by broth microdilution/CLSI method; assay type: functional
[5] = system: Staphylococcus aureus; experiment: Antimicrobial activity against methicillin-sensitive Staphylococcus aureus by broth microdilution/CLSI method; assay type: functional; settings: Staphylococcus aureus; read-out: MIC
[6] = system: Staphylococcus aureus; experiment: Antimicrobial activity against methicillin, quinolone-resistant Staphylococcus aureus by broth microdilution/CLSI method; assay type: functional; settings: Staphylococcus aureus; read-out: MIC
[7] = system: Moraxella catarrhalis; experiment: Antimicrobial activity against Moraxella catarrhalis by broth microdilution/CLSI method; assay type: functional; settings: Moraxella catarrhalis; read-out: MIC
[8] = system: Escherichia coli; experiment: Antimicrobial activity against wild-type Escherichia coli Eco523 by broth microdilution/CLSI method; assay type: functional; settings: Escherichia coli, Eco523; read-out: MIC
[9] = system: Escherichia coli; experiment: Antimicrobial activity against Escherichia coli tolC- by broth microdilution/CLSI method; assay type: functional; settings: Escherichia coli; read-out: MIC
[10] = Octanol-phosphate buffer distribution coefficient, log D of the compound at pH 7.4 by shake flask method; assay type: physicochemical
[11] = Percentage unbound in human plasma; assay type: ADME, cell-free
[12] = Solubility of the compound; assay type: physicochemical
[13] = Ratio of MIC for methicillin, quinolone-resistant Staphylococcus aureus to fraction unbound in human plasma; assay type: ADME
[14] = Clearance in rat at 10 mg/kg, iv; assay type: ADME, organism-based; design: dose 10 mg/kg, route intravenous; settings: in vivo

DNA gyrase subunit B, sequence (P0A0K8 whole entry): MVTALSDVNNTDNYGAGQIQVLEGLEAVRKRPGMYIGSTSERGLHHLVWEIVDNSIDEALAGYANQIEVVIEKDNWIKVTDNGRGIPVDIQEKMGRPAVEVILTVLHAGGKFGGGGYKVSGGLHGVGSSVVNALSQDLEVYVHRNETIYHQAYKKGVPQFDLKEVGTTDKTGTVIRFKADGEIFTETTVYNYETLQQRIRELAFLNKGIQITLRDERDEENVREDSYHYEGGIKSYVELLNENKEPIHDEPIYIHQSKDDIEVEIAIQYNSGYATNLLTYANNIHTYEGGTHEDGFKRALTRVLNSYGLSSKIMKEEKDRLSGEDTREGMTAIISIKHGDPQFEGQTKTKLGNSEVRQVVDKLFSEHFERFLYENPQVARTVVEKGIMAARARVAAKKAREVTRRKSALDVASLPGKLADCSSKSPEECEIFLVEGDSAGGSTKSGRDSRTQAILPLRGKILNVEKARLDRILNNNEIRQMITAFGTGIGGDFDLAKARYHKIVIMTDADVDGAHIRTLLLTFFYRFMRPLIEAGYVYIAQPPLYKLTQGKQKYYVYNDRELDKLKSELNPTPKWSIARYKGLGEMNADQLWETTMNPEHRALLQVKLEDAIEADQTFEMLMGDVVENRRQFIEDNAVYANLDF

Compound	MIC [1] [µg/mL]	IC50 [2] [nM]	MIC [3] [µg/mL]	MIC [4] [µg/mL]	MIC [5] [µg/mL]	MIC [6] [µg/mL]	MIC [7] [µg/mL]	MIC [8] [µg/mL]	MIC [9] [µg/mL]	logD [10]	fraction unbound [11]	solubility [12] [µM]	Ratio [13]	clearance [14] [mL/min/kg]
CO[C@H]1CN(c2nc(-c3ncc[nH]3)c(C(=O)O)s2)CC[C@H]1NC(=O)c1[nH]c(C)c(Cl)c1Cl	1 (≈ 2 µM)	< 10	< 0.06	0.08 (≈ 0.16 µM)	0.63 (≈ 1.26 µM)	1 (≈ 2 µM)	< 0.06	> 64	< 0.06	> 2.5	< 0.01	< 1	100	–
CNC(=O)c1sc(N2CC[C@@H](NC(=O)c3[nH]c(C)c(Cl)c3Cl)[C@@H](OC)C2)nc1C(=O)O	–	< 10	> 32	–	–	2 (≈ 4.08 µM)	–	> 64	2 (≈ 4.08 µM)	–	< 0.01	> 1000	> 200	–
CO[C@H]1CN(c2nc(CO)c(C(=O)O)s2)CC[C@H]1NC(=O)c1[nH]c(C)c(Cl)c1Cl (racemic)	8 (≈ 17.3 µM)	< 10	2 (≈ 4.32 µM)	–	> 8	–	1 (≈ 2.16 µM)	> 8	1 (≈ 2.16 µM)	-0.27	0.029	–	17	–
CO[C@H]1CN(c2nc(-c3nccs3)c(C(=O)O)s2)CC[C@H]1NC(=O)c1[nH]c(C)c(Cl)c1Cl	0.13 (≈ 0.252 µM)	< 9.8	< 0.06	< 0.06	< 0.06	–	< 0.06	8 (≈ 15.5 µM)	0.13 (≈ 0.252 µM)	3.6	< 0.01	16 (≈ 8.26 µg/mL)	< 6.3	–
CO[C@H]1CN(c2nc(C(N)=O)c(C(=O)O)s2)CC[C@H]1NC(=O)c1[nH]c(C)c(Cl)c1Cl	0.16 (≈ 0.336 µM)	< 10	0.039 (≈ 0.0819 µM)	0.039 (≈ 0.0819 µM)	0.5 (≈ 1.05 µM)	0.5 (≈ 1.05 µM)	0.02 (≈ 0.042 µM)	> 8	0.32 (≈ 0.672 µM)	0.85	0.043	280 (≈ 133 µg/mL)	12	–
COc1ccnc(-c2nc(N3CC[C@@H](NC(=O)c4[nH]c(C)c(Cl)c4Cl)[C@@H](OC)C3)sc2C(=O)O)n1	0.25 (≈ 0.462 µM)	< 10	< 0.06	< 0.06	< 0.06	–	< 0.06	16 (≈ 29.6 µM)	–	–	0.036	–	1.75	6.3
CO[C@H]1CN(c2nc(-c3csc(N)n3)c(C(=O)O)s2)CC[C@H]1NC(=O)c1[nH]c(C)c(Cl)c1Cl	0.5 (≈ 0.941 µM)	< 9.8	< 0.06	< 0.06	< 0.06	–	< 0.06	4 (≈ 7.53 µM)	< 0.06	3	< 0.01	< 1	< 6.3	–
CO[C@H]1CN(c2nc(-c3cn(C)cn3)c(C(=O)O)s2)CC[C@H]1NC(=O)c1[nH]c(C)c(Cl)c1Cl	2 (≈ 3.9 µM)	< 10	< 0.06	< 0.06	0.13 (≈ 0.253 µM)	0.13 (≈ 0.253 µM)	< 0.06	16 (≈ 31.2 µM)	< 0.06	2.5	0.019	3 (≈ 1.54 µg/mL)	6.8	–
CO[C@H]1CN(c2nc(-c3ccccn3)c(C(=O)O)s2)CC[C@H]1NC(=O)c1[nH]c(C)c(Cl)c1Cl	0.5 (≈ 0.98 µM)	< 9.8	< 0.06	< 0.06	< 0.06	–	< 0.06	8 (≈ 15.7 µM)	0.13 (≈ 0.255 µM)	> 2.5	0.003	< 1	< 21	–
COCc1nc(N2CC[C@@H](NC(=O)c3[nH]c(C)c(Cl)c3Cl)[C@@H](OC)C2)sc1C(=O)O	0.35 (≈ 0.733 µM)	< 10	0.12 (≈ 0.251 µM)	–	0.5 (≈ 1.05 µM)	1 (≈ 2.09 µM)	0.063 (≈ 0.132 µM)	> 8	0.5 (≈ 1.05 µM)	0.44	0.034	> 1000	29	–
CO[C@H]1CN(c2nc(C(=O)NC[C@H](C)OC)c(C(=O)O)s2)CC[C@H]1NC(=O)c1[nH]c(C)c(Cl)c1Cl	0.13 (≈ 0.237 µM)	< 10	0.016 (≈ 0.0292 µM)	< 0.008	0.031 (≈ 0.0565 µM)	0.031 (≈ 0.0565 µM)	< 0.008	> 8	0.5 (≈ 0.912 µM)	–	0.027	–	1.1	13
CO[C@H]1CN(c2nc(C(=O)N(C)C)c(C(=O)O)s2)CC[C@H]1NC(=O)c1[nH]c(C)c(Cl)c1Cl (racemic)	8 (≈ 15.9 µM)	< 10	4 (≈ 7.93 µM)	–	8 (≈ 15.9 µM)	> 8	2 (≈ 3.97 µM)	> 8	2 (≈ 3.97 µM)	-1	0.13	> 1000	> 62	–
CO[C@H]1CN(c2nc(C(=O)O)c(C(N)=O)s2)CC[C@H]1NC(=O)c1[nH]c(C)c(Cl)c1Cl (racemic)	> 8	< 10	1 (≈ 2.1 µM)	–	> 8	–	2 (≈ 4.2 µM)	> 8	1 (≈ 2.1 µM)	-0.63	0.005	–	160	–
CO[C@H]1CN(c2nc(C(=O)NCCN3CCCC3=O)c(C(=O)O)s2)CC[C@H]1NC(=O)c1[nH]c(C)c(Cl)c1Cl	0.5 (≈ 0.851 µM)	< 10	< 0.06	< 0.06	0.35 (≈ 0.596 µM)	1.4 (≈ 2.38 µM)	< 0.063	64 (≈ 109 µM)	0.71 (≈ 1.21 µM)	–	0.076	870 (≈ 511 µg/mL)	18	–
CO[C@H]1CN(c2nc(C(=O)N3CCOCC3)c(C(=O)O)s2)CC[C@H]1NC(=O)c1[nH]c(C)c(Cl)c1Cl (racemic)	8 (≈ 14.6 µM)	< 10	2 (≈ 3.66 µM)	–	8 (≈ 14.6 µM)	> 8	2 (≈ 3.66 µM)	> 8	4 (≈ 7.32 µM)	-0.99	0.14	200 (≈ 109 µg/mL)	> 57	–
CO[C@H]1CN(c2nc(C(=O)NCCN3CCOCC3)c(C(=O)O)s2)CC[C@H]1NC(=O)c1[nH]c(C)c(Cl)c1Cl	0.25 (≈ 0.424 µM)	< 10	0.031 (≈ 0.0526 µM)	0.031 (≈ 0.0526 µM)	0.25 (≈ 0.424 µM)	0.5 (≈ 0.848 µM)	0.031 (≈ 0.0526 µM)	> 8	0.25 (≈ 0.424 µM)	1	0.054	> 1000	9.2	–
CO[C@H]1CN(c2nc(C(=O)O)c(C)s2)CC[C@H]1NC(=O)c1[nH]c(C)c(Cl)c1Cl	0.25 (≈ 0.559 µM)	< 10	0.031 (≈ 0.0693 µM)	0.063 (≈ 0.141 µM)	0.13 (≈ 0.291 µM)	0.13 (≈ 0.291 µM)	0.063 (≈ 0.141 µM)	> 8	0.25 (≈ 0.559 µM)	1.2	0.007	> 1000	19	–
CO[C@H]1CN(c2nc(-c3cncnc3)c(C(=O)O)s2)CC[C@H]1NC(=O)c1[nH]c(C)c(Cl)c1Cl	1.6 (≈ 3.13 µM)	< 10	< 0.1	0.4 (≈ 0.782 µM)	3.2 (≈ 6.26 µM)	3.2 (≈ 6.26 µM)	0.4 (≈ 0.782 µM)	> 100	0.8 (≈ 1.56 µM)	0.35	0.011	260 (≈ 133 µg/mL)	290	–
CO[C@H]1CN(c2nc(C(F)F)c(C(=O)O)s2)CC[C@H]1NC(=O)c1[nH]c(C)c(Cl)c1Cl	1 (≈ 2.07 µM)	< 10	0.063 (≈ 0.13 µM)	0.13 (≈ 0.269 µM)	2 (≈ 4.14 µM)	2 (≈ 4.14 µM)	0.063 (≈ 0.13 µM)	> 8	0.5 (≈ 1.03 µM)	0.52	–	690 (≈ 333 µg/mL)	–	70
CO[C@H]1CN(c2nc(-c3nccn3C)c(C(=O)O)s2)CC[C@H]1NC(=O)c1[nH]c(C)c(Cl)c1Cl	0.25 (≈ 0.487 µM)	< 10	< 0.06	< 0.06	< 0.06	–	< 0.06	8 (≈ 15.6 µM)	< 0.06	> 3	0.011	12 (≈ 6.16 µg/mL)	5.2	–
CO[C@H]1CN(c2nc(-c3cncc(NCCN4CCN(C)CC4)n3)c(C(=O)O)s2)CC[C@H]1NC(=O)c1[nH]c(C)c(Cl)c1Cl	1 (≈ 1.53 µM)	1.2	0.011 (≈ 0.0169 µM)	0.031 (≈ 0.0475 µM)	0.25 (≈ 0.383 µM)	0.58 (≈ 0.889 µM)	–	46 (≈ 70.5 µM)	0.51 (≈ 0.781 µM)	2	0.027	36 (≈ 23.5 µg/mL)	21	–
CO[C@H]1CN(c2nc(C(=O)NN3CCOCC3)c(C(=O)O)s2)CC[C@H]1NC(=O)c1[nH]c(C)c(Cl)c1Cl	1.4 (≈ 2.49 µM)	< 10	0.25 (≈ 0.445 µM)	0.25 (≈ 0.445 µM)	2 (≈ 3.56 µM)	4 (≈ 7.12 µM)	0.35 (≈ 0.623 µM)	> 64	1 (≈ 1.78 µM)	-0.15	0.071	> 1000	56	–

Source: ChEMBL document CHEMBL3352173, “Optimization of pyrrolamide topoisomerase II inhibitors toward identification of an antibacterial clinical candidate (AZD5099)” (J Med Chem, 2014)
